Reference: ChEMBL document CHEMBL3046721, “3-(Arylthiomethyl)isoxazole-4,5-dicarboxamides: chemoselective nucleophilic chemistry and insecticidal activity” (2009)
Calls of active or inactive are those of the source. Unless noted, the calls are words filed in the database; no cut-off is given here.

Legend:
Spodoptera exigua [1] = experiment: Insecticidal activity against second-instar larval stage of Spodoptera exigua fed with artificial diet containing compound assessed as mortality at 50 ug/cm2 after 5 days by diet-based secondary assay; assay type: functional; conditions: 120 h
How it was run: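 Second-instar larvae on 128-well trays with 1 mL diet dosed at 50 μg/cm2, eight wells per treatment under clear plastic. Percent mortality averaged over the eight wells, scored 5 days after assay start; tested only on primary-screen hits (>67% mortality).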

Helicoverpa zea = experiment: Insecticidal activity against second-instar larval stage of Helicoverpa zea (corn earworm) fed with artificial diet containing compound assessed as mortality after 5 days by diet-based secondary assay; assay type: functional, organism-based
How it was run: (§1)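 Follow-up for primary-screen hits (>67% mortality): 128-well diet trays, 1 mL diet containing selected dosages, second-instar larvae. Wells covered with clear plastic, eight wells per treatment, percent mortality averaged over eight wells at 5 days. Approximate LC50 estimated by probit analysis.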

Aedes aegypti = experiment: Insecticidal activity against larvae of Aedes aegypti assessed as mortality after 3 days by high-throughput screening assay; assay type: functional, organism-based
How it was run: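 One-day-old larvae placed in 96-well plates pre-treated with 6 μg/well, applied in 15 μl DMSO-acetone-water (1:1:8) and dried. Plates lidded, held at room temperature, mortality graded 3 days post-treatment. Six replicates per treatment.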

Spodoptera exigua [2] = experiment: Insecticidal activity against larvae of Spodoptera exigua fed with artificial diet containing compound assessed as mortality after 6 days by high-throughput screening assay; assay type: functional; design: concentration or dose not given beside the values
How it was run: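 Artificial diet (100 μl/well, 96-well) pretreated with 12 μg compound in 30 μl DMSO-acetone-water (2:1:7), dried several hours, then seeded with eggs. Plates covered, kept in dark at 29°C, mortality recorded 6 days post-treatment. Six replicates per treatment.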

Spodoptera exigua [3] = experiment: Insecticidal activity against second-instar larval stage of Spodoptera exigua fed with artificial diet containing compound assessed as mortality after 5 days by diet-based secondary assay; assay type: functional; how it was run: as §1

SMILES	mortality at 50 µg/cm2 (Spodoptera exigua [1]) [%]	mortality (Helicoverpa zea)	mortality (Aedes aegypti)	mortality (Spodoptera exigua [2]) [%]	LC50 (Spodoptera exigua [3]) [microg/cm2]
Cc1cc(C)cc(SCc2noc(C(=O)NCc3ccccc3)c2C(=O)NCc2ccccc2)c1	0	inactive	inactive	83	
CC(C)CCNC(=O)c1onc(CSc2ccc(Cl)cc2)c1C(=O)NCCC(C)C	0	inactive	inactive	100	
CCCCNC(=O)c1onc(CS(=O)(=O)c2ccccc2)c1C(=O)NCCCC	75	inactive	inactive	100	30
CC[C@H]1CCC[C@H](O[C@H]2CC[C@H](N(C)C)[C@@H](C)O2)[C@@H](C)C(=O)C2=C[C@@H]3[C@@H](C=C(C)[C@@H]4C[C@@H](O[C@@H]5O[C@@H](C)[C@H](OC)[C@@H](OC)[C@H]5OC)C[C@@H]34)[C@@H]2CC(=O)O1.CC[C@H]1CCC[C@H](O[C@H]2CC[C@H](N(C)C)[C@@H](C)O2)[C@@H](C)C(=O)C2=C[C@@H]3[C@@H](C=C[C@@H]4C[C@@H](O[C@@H]5O[C@@H](C)[C@H](OC)[C@@H](OC)[C@H]5OC)C[C@@H]34)[C@@H]2CC(=O)O1					0.06
C=CCNC(=O)c1onc(CS(=O)(=O)c2ccc(Cl)cc2)c1C(=O)NCC=C	0	inactive	inactive	100	
CCCCNC(=O)c1onc(CS(=O)(=O)c2ccc(Cl)cc2)c1C(=O)NCCCC	0	inactive	inactive	100	
COCCNC(=O)c1onc(CSc2ccc(Cl)cc2)c1C(=O)NCCOC	0	inactive	inactive	83	
COCCNC(=O)c1onc(CS(=O)(=O)c2ccc(Cl)cc2)c1C(=O)NCCOC	0	inactive	inactive	100	
C=CCNC(=O)c1c(CS(=O)(=O)c2ccccc2)noc1C(=O)NCc1ccccc1	0	inactive	inactive	100	
CCCCNC(=O)c1c(CSc2ccc(Cl)cc2)noc1C(=O)NCc1ccccc1	0	inactive	inactive	83	
CC(C)CCNC(=O)c1onc(CSc2ccc(F)cc2)c1C(=O)NCCC(C)C	38	inactive	inactive	100	
CCCNC(=O)c1c(CSc2ccccc2)noc1C(=O)NCc1ccccc1	38	inactive	inactive	83	
CCCCNC(=O)c1c(CSc2ccccc2)noc1C(=O)NCc1ccccc1	0	inactive	inactive	100	
CC(C)NC(=O)c1c(CSc2ccccc2)noc1C(=O)NCc1ccccc1	0	inactive	inactive	83	
CCCNC(=O)c1c(CSc2ccc(Cl)cc2)noc1C(=O)NCc1ccccc1	0	inactive	inactive	100	
COCCNC(=O)c1c(CS(=O)(=O)c2ccc(Cl)cc2)noc1C(=O)NCc1ccccc1	0	inactive	inactive	100	
CCCCNC(=O)c1c(CS(=O)(=O)c2ccc(Cl)cc2)noc1C(=O)NCc1ccccc1	0	inactive	inactive	83	
C=CCNC(=O)c1c(CS(=O)(=O)c2ccc(Cl)cc2)noc1C(=O)NCc1ccccc1	38	inactive	inactive	100	
COCCNC(=O)c1onc(CS(=O)(=O)c2ccccc2)c1C(=O)NCCOC	75	inactive	inactive	83	19
CCCNC(=O)c1c(CS(=O)(=O)c2ccccc2)noc1C(=O)NCc1ccccc1	0	inactive	inactive	100	
CC(C)NC(=O)c1c(CSc2ccc(Cl)cc2)noc1C(=O)NCc1ccccc1	0	inactive	inactive	100	
CC(C)NC(=O)c1onc(CSc2ccc(Cl)cc2)c1C(=O)NC(C)C	0	inactive	inactive	83	
CCCNC(=O)c1onc(CS(=O)(=O)c2ccc(Cl)cc2)c1C(=O)NCCC	0	inactive	inactive	83	
C=CCNC(=O)c1c(CSc2ccc(Cl)cc2)noc1C(=O)NCc1ccccc1	0	inactive	inactive	83	
COCCNC(=O)c1onc(CSc2ccccc2)c1C(=O)NCCOC	0	inactive	inactive	83	
CCCNC(=O)c1onc(CS(=O)(=O)c2ccccc2)c1C(=O)NCCC	0	inactive	inactive	100	
